Data as given in ChEMBL document CHEMBL1147085, “Metabolism and pharmacokinetics of a novel Src kinase inhibitor TG100435 ([7-(2,6-dichloro-phenyl)-5-methyl-benzo[1,2,4]triazin-3-yl]-[4-(2-pyrrolidin-1-yl-ethoxy)-phenyl]-amine) and its active N-oxide metabolite TG100855 …” (Drug Metab Dispos, 2007).

Assays:
Rattus norvegicus [1] = test: Drug level in Sprague-Dawley rat plasma at 5 mg/kg, ip; assay type: ADME, organism-based; set-up: dose 5 mg/kg, route intraperitoneal; settings: in vivo
[2] = Bioavailability in BALB/c mouse at 25 mg/kg, po; assay type: ADME, organism-based; settings: in vivo
[3] = Volume of distribution in BALB/c mouse at 5 mg/kg, iv; assay type: ADME, organism-based; set-up: dose 5 mg/kg, route intravenous; settings: in vivo
Rattus norvegicus [4] = test: AUC (0 to last) in Sprague-Dawley rat assessed as AUC of ([7-(2,6-Dichloro-phenyl)-5-methyl-benzo[1,2,4]triazin-3-yl]-[4-(2-pyrrolidin-1-yl-ethoxy)-phenyl]-amine) at 25 mg/kg, po; settings: in vivo
[5] = target: Tyrosine-protein kinase Lck (Homo sapiens, UniProt P06239); test: Inhibition of Lck by luminescence based kinase assay
[6] = Bioavailability in Sprague-Dawley rat at 25 mg/kg, po; assay type: ADME, organism-based; settings: in vivo
[7] = target: Tyrosine-protein kinase Lyn (Homo sapiens, UniProt P07948); test: Inhibition of Lyn by luminescence based kinase assay
[8] = AUC (0 to infinity) in Sprague-Dawley rat at 5 mg/kg, iv; assay type: ADME, organism-based; set-up: time infinity, dose 5 mg/kg, route intravenous; settings: plasma
[9] = Clearance in Sprague-Dawley rat at 5 mg/kg, ip; assay type: ADME, organism-based; set-up: dose 5 mg/kg, route intraperitoneal; settings: in vivo
Rattus norvegicus [10] = test: Volume of distribution in Sprague-Dawley rat at 5 mg/kg, ip; assay type: ADME, organism-based; set-up: dose 5 mg/kg, route intraperitoneal; settings: in vivo
[11] = Tmax in BALB/c mouse at 25 mg/kg, po; assay type: ADME, organism-based; set-up: dose 25 mg/kg, route oral; settings: in vivo
[12] = AUC (0 to last) in Sprague-Dawley rat at 25 mg/kg, po; assay type: ADME, organism-based; set-up: time 0 - last, dose 25 mg/kg, route oral; settings: plasma
Mus musculus [13] = test: Maximal plasma concentration of TG100435 in BALB/C mice after 25 mg/kg oral dose of TG100855; assay type: ADME, organism-based; set-up: dose 25 mg/kg, route oral; settings: in vivo
Outline: (§1)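 Male BALB/c mice (~25 g); fasted overnight for single p.o. dosing, not fasted for i.v. or i.p. dosing. Composite blood sampling, n=3 per time point: 5, 15, 30 min, 1, 3, 6, 24, 48 hr after i.v. dose; 0.5, 1, 3, 5, 8, 24, 30, 48 hr after p.o. or i.p. dose. Heparinized plasma, both parent and N-oxide measured by LC/MS/MS (MRM 494.2/98.1 and 510.2/98.1); non-compartmental analysis, AUC by linear trapezoidal rule.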

[14] = Half life in BALB/c mouse at 5 mg/kg, iv; assay type: ADME, organism-based; set-up: dose 5 mg/kg, route intravenous; settings: in vivo; outline: as §1
Mus musculus [15] = test: Volume of distribution in BALB/c mouse at 5 mg/kg, ip; assay type: ADME, organism-based; set-up: dose 5 mg/kg, route intraperitoneal; settings: in vivo; outline: as §1
[16] = AUC (0 to last) in BALB/c mouse at 25 mg/kg, po; assay type: ADME, organism-based; set-up: time 0 - last, dose 25 mg/kg, route oral; settings: plasma; outline: as §1
[17] = Volume of distribution in Sprague-Dawley rat at 5 mg/kg, iv; assay type: ADME, organism-based; set-up: dose 5 mg/kg, route intravenous; settings: in vivo
[18] = Drug level in BALB/c mouse plasma at 5 mg/kg, iv; assay type: ADME, organism-based; set-up: dose 5 mg/kg, route intravenous; outline: as §1
[19] = Clearance in BALB/c mouse at 5 mg/kg, ip; assay type: ADME, organism-based; set-up: dose 5 mg/kg, route intraperitoneal; settings: in vivo; outline: as §1
Mus musculus [20] = test: AUC (0 to last) in BALB/c mouse assessed as AUC of ([7-(2,6-Dichloro-phenyl)-5-methyl-benzo[1,2,4]triazin-3-yl]-[4-(2-pyrrolidin-1-yl-ethoxy)-phenyl]-amine) at 25 mg/kg, po; settings: in vivo
Rattus norvegicus [21] = test: Tmax in Sprague-Dawley rat assessed as Tmax of ([7-(2,6-Dichloro-phenyl)-5-methyl-benzo[1,2,4]triazin-3-yl]-[4-(2-pyrrolidin-1-yl-ethoxy)-phenyl]-amine) at 25 mg/kg, po; settings: in vivo
Mus musculus [22] = test: Bioavailability in BALB/c mouse assessed as bioavailability of ([7-(2,6-Dichloro-phenyl)-5-methyl-benzo[1,2,4]triazin-3-yl]-[4-(2-pyrrolidin-1-yl-ethoxy)-phenyl]-amine) at 25 mg/kg, po; settings: in vivo
[23] = Drug level in Sprague-Dawley rat plasma at 5 mg/kg, iv; assay type: ADME, organism-based; set-up: dose 5 mg/kg, route intravenous
Rattus norvegicus [24] = test: AUC (0 to infinity) in Sprague-Dawley rat assessed as AUC of ([7-(2,6-Dichloro-phenyl)-5-methyl-benzo[1,2,4]triazin-3-yl]-[4-(2-pyrrolidin-1-yl-ethoxy)-phenyl]-amine) at 25 mg/kg, po; settings: in vivo

Chain of Tyrosine-protein kinase Lyn (P07948 whole entry): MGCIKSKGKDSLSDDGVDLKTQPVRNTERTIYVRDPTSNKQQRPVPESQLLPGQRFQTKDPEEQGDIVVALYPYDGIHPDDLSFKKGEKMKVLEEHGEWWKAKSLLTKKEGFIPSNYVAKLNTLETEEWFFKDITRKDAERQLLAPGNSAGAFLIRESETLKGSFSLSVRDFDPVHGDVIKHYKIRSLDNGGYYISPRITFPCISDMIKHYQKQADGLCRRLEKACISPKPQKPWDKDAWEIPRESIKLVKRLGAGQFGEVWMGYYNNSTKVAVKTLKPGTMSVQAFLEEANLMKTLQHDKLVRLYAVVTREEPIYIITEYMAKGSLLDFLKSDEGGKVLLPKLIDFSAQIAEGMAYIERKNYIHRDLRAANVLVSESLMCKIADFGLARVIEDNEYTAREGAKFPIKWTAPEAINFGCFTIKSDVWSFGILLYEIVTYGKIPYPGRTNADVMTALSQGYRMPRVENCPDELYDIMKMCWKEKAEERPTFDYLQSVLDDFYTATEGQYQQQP
Chain of Tyrosine-protein kinase Lck (P06239 whole entry): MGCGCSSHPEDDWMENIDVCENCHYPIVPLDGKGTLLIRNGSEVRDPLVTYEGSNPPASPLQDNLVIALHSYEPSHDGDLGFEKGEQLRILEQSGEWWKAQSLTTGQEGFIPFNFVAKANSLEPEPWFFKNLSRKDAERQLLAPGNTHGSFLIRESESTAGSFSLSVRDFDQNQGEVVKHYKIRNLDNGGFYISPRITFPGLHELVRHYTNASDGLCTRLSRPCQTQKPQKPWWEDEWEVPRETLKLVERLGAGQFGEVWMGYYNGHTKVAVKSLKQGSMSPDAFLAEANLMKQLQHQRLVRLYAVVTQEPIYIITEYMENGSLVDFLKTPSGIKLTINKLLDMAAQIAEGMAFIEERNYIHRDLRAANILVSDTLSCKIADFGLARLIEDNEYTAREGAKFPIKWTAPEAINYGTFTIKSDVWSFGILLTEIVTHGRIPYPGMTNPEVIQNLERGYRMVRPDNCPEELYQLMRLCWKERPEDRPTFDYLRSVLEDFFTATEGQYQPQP

Cc1cc(-c2c(Cl)cccc2Cl)cc2nnc(Nc3ccc(OCC[N+]4([O-])CCCC4)cc3)nc12
C0 (Rattus norvegicus [1]): 1080 ng/mL
bioavailability [2]: 3.5%
Vd [3]: 1.2 L/kg
AUC (Rattus norvegicus [4]): 881 ng·h/mL
Ki [5]: 11.7 nM
bioavailability [6]: 1.6%
Ki [7]: 4.19 nM
AUC(0-inf) [8]: 6050 ng·h/mL
CL/F [9]: 17 mL/min/kg
Vd (Rattus norvegicus [10]): 3.3 L/kg
Tmax [11]: 1 h
AUC(0-t) [12]: 467 ng·h/mL
Cmax (Mus musculus [13]): 113 ng/mL
half-life [14]: 0.9 h
Vd (Mus musculus [15]): 2.6 L/kg
AUC(0-t) [16]: 912 ng·h/mL
Vd [17]: 1.9 L/kg
C0 [18]: 9030 ng/mL
CL/F [19]: 11.6 mL/min/kg
AUC (Mus musculus [20]): 1740 ng·h/mL
Tmax (Rattus norvegicus [21]): 4 h
F (Mus musculus [22]): 6.8%
C0 [23]: 12200 ng/mL
AUC (Rattus norvegicus [24]): 906 ng·h/mL
